Measurements from ChEMBL document CHEMBL2390884, “Design, synthesis and antiproliferative activity studies of novel 1,2,3-triazole-dithiocarbamate-urea hybrids” (Eur J Med Chem, 2013).
Calls of active or inactive are those of the source. The rule behind the calls is not given here.

What was measured:
MGC-803 [1] = test: Cell cycle arrest in human MGC803 cells assessed as accumulation at G2/M phase at 0.25 uM after 24 hrs by propidium iodide staining-based flow cytometry; type: functional
Summary of the method: (§1)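 Exponentially growing MGC-803 cells (5×10^5) treated at 0, 0.25, 0.5 or 1.0 µmol/L for 12 or 24 h; cells collected, fixed in ice-cold 70% ethanol, treated with buffer containing RNAse A and 0.1% Triton X-100, stained with PI; DNA content analysed by flow cytometry to give percentages of cells in G1, S and G2/M phases.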

MGC-803 [2] = test: Cell cycle arrest in human MGC803 cells assessed as accumulation at G0/G1 phase at 1 uM after 24 hrs by propidium iodide staining-based flow cytometry; type: functional; summary of the method: as §1
MGC-803 [3] = test: Cell cycle arrest in human MGC803 cells assessed as accumulation at G2/M phase after 12 to 24 hrs by propidium iodide staining-based flow cytometry; type: functional; summary of the method: as §1
MGC-803 [4] = test: Induction of apoptosis in human MGC803 cells assessed as nuclear shrinkage at 0.25 to 1 uM after 12 hrs by Hoechst 33258 staining-based fluorescence microscopy; type: functional, cell-based
Summary of the method: (§2)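 MGC-803 cells seeded at 8×10^3 cells/well, treated 12 h at 0, 0.25, 0.5 or 1.0 µmol/L; cells collected, fixed, stained 20 min with Hoechst 33258, washed with PBS; nuclear shrinkage, chromatin condensation, intense fluorescence and fragmentation scored by fluorescence microscopy.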

MCF7 = test: Cytotoxicity against human MCF7 cells after 72 hrs by MTT assay; type: functional, cell-based; details: MCF7, 72 h
MGC-803 [5] = test: Cell cycle arrest in human MGC803 cells assessed as accumulation at G2/M phase at 0.5 uM after 12 hrs by propidium iodide staining-based flow cytometry; type: functional; summary of the method: as §1
MGC-803 [6] = test: Cytotoxicity against human MGC803 cells after 72 hrs by MTT assay; type: functional, cell-based; details: MGC-803, 72 h
MGC-803 [7] = test: Cell cycle arrest in human MGC803 cells assessed as accumulation at G2/M phase at 0.5 uM after 24 hrs by propidium iodide staining-based flow cytometry; type: functional; summary of the method: as §1
MGC-803 [8] = test: Induction of apoptosis in human MGC803 cells assessed as chromatin condensation at 0.25 to 1 uM after 12 hrs by Hoechst 33258 staining-based fluorescence microscopy; type: functional, cell-based; summary of the method: as §2
MGC-803 [9] = test: Cell cycle arrest in human MGC803 cells assessed as accumulation at G2/M phase at 1 uM after 24 hrs by propidium iodide staining-based flow cytometry; type: functional; summary of the method: as §1
MGC-803 [10] = test: Induction of apoptosis in human MGC803 cells assessed as viable cells at 0.25 uM after 12 hrs by AnnexinV-FITC/propidium iodide staining-based flow cytometry (reference value: 91.9 %); type: functional; details: MGC-803, 12 h, read-out: Activity
MGC-803 [11] = test: Induction of apoptosis in human MGC803 cells assessed as early apoptotic cells at 0.5 uM after 12 hrs by AnnexinV-FITC/propidium iodide staining-based flow cytometry (reference value: 2.8 %); type: functional
MGC-803 [12] = test: Induction of apoptosis in human MGC803 cells assessed as viable cells at 1 uM after 12 hrs by AnnexinV-FITC/propidium iodide staining-based flow cytometry (reference value: 91.9 %); type: functional; details: MGC-803, 12 h, read-out: Activity

For `CC(C)NC(=O)N1CCN(C(=S)SCc2cn(Cc3ccc(F)cc3)nn2)CC1`, the Activity (MGC-803 [1]) was 58.94%, the Activity (MGC-803 [2]) was 2.32% and the Activity (MGC-803 [3]) was “Dose-dependent effect”. For the same molecule, the Activity (MGC-803 [4]) was “Active”, the IC50 (MCF7) was 1660 nM and the Activity (MGC-803 [5]) was 46.86%. For the same molecule, the IC50 (MGC-803 [6]) was 760 nM, the Activity (MGC-803 [7]) was 69.88% and the Activity (MGC-803 [8]) was “Active”. It also gave an Activity (MGC-803 [9]) of 79.02%, a viability at 0.25 µM (MGC-803 [10]) of 88.1% and an Activity (MGC-803 [11]) of 17.2%. It also gave a viability at 1 µM (MGC-803 [12]) of 65%.
